Screening data: PubChem BioAssay, several laboratories
Sampled rows, rich in hits. Any-hit rate of the full collection: about 2.4%.
CSN inh = blocks human CSN-mediated cullin deneddylation | AID 651999 | 0.38% of 360,000 active | Purified CSN, SCF-Nedd8-OG deneddylation, fluorescence polarization | inhibition, % at 12.5 µM | Q92905;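 active = pattern-corrected inhibition above about 35%, with an unprinted fluorescence ratio check between 0.5 and 1.5, limit read from the data, passing the limit was not always enough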;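 note: 0% = enzyme with substrate and 100% = substrate without enzyme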
Target sequence (Q92905 whole entry, looked up, one chain of several): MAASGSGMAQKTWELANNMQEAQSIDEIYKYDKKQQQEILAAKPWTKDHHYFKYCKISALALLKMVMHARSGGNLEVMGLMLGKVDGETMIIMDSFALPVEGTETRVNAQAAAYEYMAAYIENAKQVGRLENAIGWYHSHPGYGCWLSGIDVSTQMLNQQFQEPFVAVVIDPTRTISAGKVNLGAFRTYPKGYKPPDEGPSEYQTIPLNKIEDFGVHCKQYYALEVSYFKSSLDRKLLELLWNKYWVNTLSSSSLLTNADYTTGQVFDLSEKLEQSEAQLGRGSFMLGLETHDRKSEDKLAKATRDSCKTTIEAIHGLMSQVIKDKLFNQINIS
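Schedule: reaction 90 min, room temperature / Assay system: HEK293T-derived human Csn5 enzyme / Input: Csn5 at 0.24 nM final / Measure: inhibition of Csn5 cleavage, % / Control set: substrate-only high control, full reaction low control / Technique: fluorescence polarization of the substrate / Buffer or medium: Tris/NaCl/DTT buffer, pH 7.5 / Reagent: SCFSkp2-Nedd8OG substrate at 10 nM final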
Rin1-Abl PPI inh = blocks binding of human Rin1 to Abl; P00519+Q13671; TR-FRET Rin1/Abl binding, biochemical; inhibition, % at 7.35 µM; 0.4% of 360,000 active; in the data active = inhibition above about 5%, passing the limit was not always enough
Rpn11 inh = blocks the human proteasome subunit Rpn11. O00487. human 26S proteasome, Ub4-pepOG fluorescence polarization; 20S core pre-blocked with epoxomicin. inhibition, % at 20 µM. 0.59% of 360,000 active. AID 588493;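 active = inhibition at 20 µM, scaled to each plate's controls, above about 33%, limit read from the data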
Target sequence (O00487 whole entry, looked up): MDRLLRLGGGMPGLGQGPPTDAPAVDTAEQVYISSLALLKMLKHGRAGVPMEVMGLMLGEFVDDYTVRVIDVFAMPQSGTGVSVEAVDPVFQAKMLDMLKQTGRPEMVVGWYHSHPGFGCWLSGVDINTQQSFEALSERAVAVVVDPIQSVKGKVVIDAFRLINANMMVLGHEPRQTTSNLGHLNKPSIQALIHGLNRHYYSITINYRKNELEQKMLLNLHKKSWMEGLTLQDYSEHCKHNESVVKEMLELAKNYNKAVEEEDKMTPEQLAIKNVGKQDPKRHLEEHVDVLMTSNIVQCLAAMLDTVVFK
HNF4A DNA FP = change in binding of human HNF4 alpha to DNA; HNF4a-FITC DNA binding, fluorescence polarization, 1 h; activity change, % at 10 µM; AID 1224865; 0.3% of 360,000 active; in the data active = activity change above about 30%, passing the limit was not always enough
TPT1 inhibitor = C. albicans TPT1 enzyme inhibition. AID 1962. inhibition, % at 5 µM. 0.81% of 300,000 active. recombinant caTPT1, FP RNA substrate dephosphorylation;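 active = inhibition above the mean of all tested compounds plus 3 SD, set per screening campaign, cut at about 24% in these data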;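 note: plate controls were DMSO alone for no effect and ferristatin control at 100 nM for full effect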
Neddyl block = inhibitors of human cullin neddylation; TR-FRET cullin neddylation, biochemical; P61081+Q13564; 0.58% of 360,000 active; AID 651699; inhibition, % at 25 µM; in the data active = inhibition above about 36%
caTPT1 confirm = TPT1 (C. albicans) inhibition, confirmation; shares compounds with TPT1 inhibitor; recombinant caTPT1, fluorescence polarization, RNase T1 coupled; inhibition, % at 5 µM; 74% of 2,400 active;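 active = inhibition above the primary screen limit, the mean inhibition of all tested compounds plus 3 SD, cut at about 25% in these data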
RNase T1 inh = RNase T1 inhibition in TPT1 counter-screen | 83% of 2,400 active | RNase T1 cleavage, fluorescence polarization, 1536-well | shares compounds with TPT1 inhibitor | AID 2153 | inhibition, % at 5 µM;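 active = inhibition above the solvent-only control well mean plus 3 SD, limit set per screening run, cut at about 23% in these data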;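 note: plate controls were DMSO wells with enzyme for no effect and wells without RNase T1 for full effect; inhibitors block cleavage so intact labeled substrate keeps polarization high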
Target sequence (P00651 whole entry, looked up): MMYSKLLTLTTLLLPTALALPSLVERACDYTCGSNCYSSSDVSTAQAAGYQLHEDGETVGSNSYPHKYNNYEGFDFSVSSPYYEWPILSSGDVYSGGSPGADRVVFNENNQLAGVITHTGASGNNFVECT
Rpn11 inh conf = confirmation of human proteasome Rpn11 inhibitors; shares compounds with Rpn11 inh; purified human 26S proteasome, Ub4-pepOG fluorescence polarization; proteasome pretreated with epoxomicin; inhibition, % at 20 µM; 29% of 1,900 active
MMP-2 counter-1 = blocks human MMP-2, flagging nonselective RPN11 hits; shares compounds with Rpn11 inh; recombinant MMP-2, FRET peptide cleavage fluorescence; inhibition, % at 20 µM; 4% of 1,900 active; AID 602330;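 note: human MMP-2 activated beforehand with APMA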
Thrombin FP = thrombin (bovine) inhibition counter-screen; 13% of 1,900 active; inhibition, % at 20 µM; bovine thrombin cleavage of Ub4-pepOG, fluorescence polarization; AID 602333; shares compounds with Rpn11 inh;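 active = mean inhibition at least 40% at 20 µM, or signal 3 deviations below plate average, so some actives read negative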;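 note: plate controls were thrombin with DMSO for no effect and buffer wells lacking thrombin for full effect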
CSN5 deneddyl = validation of inhibitors of human CSN-mediated cullin deneddylation; shares compounds with CSN inh; Csn5 deneddylation of SCF-Nedd8OG, fluorescence polarization, 90 min; inhibition, % at 16.6 µM; 62% of 540 active; in the data active = inhibition above about 50%;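 note: 0% = DMSO with enzyme and 100% = no enzyme wells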
MMP-2 counter-2 = blocks human MMP-2 in a CSN deneddylation counter-screen; 33% of 540 active; shares compounds with CSN inh; recombinant MMP-2, FRET substrate fluorescence, 60 min; inhibition, % at 16.6 µM;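 active = corrected plate-normalized z-score of 5 or more, or -5 or less, or inhibition of 15% or more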;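 note: plate controls were DMSO wells with enzyme for no effect and buffer wells lacking MMP-2 for full effect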
Thrombin counter = counter-screen for CSN deneddylation inhibitors: bovine thrombin inhibition | shares compounds with CSN inh | bovine thrombin cleavage of Ub4-pepOG, fluorescence polarization | inhibition, % at 16.6 µM | 49% of 540 active | AID 720656;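 active = inhibition at or above a set limit, with a fluorescence interference ratio between 0.5 and a set maximum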
HNF4A confirm = change in binding of human HNF4 alpha to DNA, retest; shares compounds with HNF4A DNA FP; HNF4A-FITC DNA binding, fluorescence polarization, 1 h; activity change, % at 12.5 µM; 99% of 210 active; AID 1224897; call rule not given here
Active calls of the source: *; x = no result given. Cut-off read from the data, not from the text of the source, unless noted: active = inhibition above about 40%; inactive = the rest.

SMILES | CSN inh | Rin1-Abl PPI inh | Rpn11 inh | HNF4A DNA FP | TPT1 inhibitor | Neddyl block | caTPT1 confirm | RNase T1 inh | CSN5 deneddyl | MMP-2 counter-2 | Thrombin counter | others
c1cc2c(cc1NC1=NCCO1)CCCC2 | -3.5 | 4.4 | -0.5 | -2.5 | x | 0.9 | x | x | x | x | x
Cc1cc(/C=C2\C(=O)NC(=O)N(c3cccc(F)c3)C2=O)c(C)n1-c1cc(C(=O)O)cc(C(=O)O)c1 | 13.4 | 0.5 | -1.4 | -22.0 | 10.7 | 9.9 | x | x | x | x | x
O=c1[nH]c(=O)n(C2CCCCCC2)c(O)c1C=NC1CCN(Cc2ccccc2)CC1 | 8.0 | -3.1 | 11.3 | 8.7 | -10.7 | 5.4 | x | x | x | x | x
Cc1ccc(-n2c(O)c(/C=N/NC(=O)c3ccncc3)c(=O)[nH]c2=O)cc1C | -5.7 | -2.6 | -9.0 | 2.7 | -2.3 | 13.2 | x | x | x | x | x
COc1cc2c(cc1OC)C13CCN4CC5CCOC6CC(=O)N2C1C6C5CC43 (stereo not given) | 0.1 | 3.4 | -1.6 | 3.4 | x | 5.9 | x | x | x | x | x
COc1cccc(N2C(=O)/C(=C/c3ccc(C)o3)C(=O)NC2=S)c1 | 37.3* | 5.6 | x | 11.0 | 35.4* | -4.8 | 34.8* | 44.5* | 87.8* | 31.6* | 26.4*
C[C@@H]1CN([C@@H](C)CO)C(=O)CCCn2cc(nn2)CO[C@H]1CN(C)C(=O)Oc1ccc2ccccc2c1 | 0.1 | 0.0 | -6.6 | -2.2 | x | -3.8 | x | x | x | x | x
O=c1[nH]c(=O)n(Cc2ccccc2)c(O)c1/C=N/NCCO | 19.1 | -0.5 | 47.0* | 18.6 | 23.7 | 16.4 | x | x | x | x | x | Rpn11 inh conf=39.0;MMP-2 counter-1=-32.5;Thrombin FP=24.8
O=C1NC(=O)N(Cc2ccc(F)cc2)C(=O)/C1=C\c1ccc(N2CCCC2)cc1 | 38.0* | -3.9 | x | -2.4 | 82.2* | 24.8 | 103.5* | 116.6* | 98.3* | 0.9 | 5.7
COc1ccc(CCn2c(O)c(C=Nc3ccccc3F)c(=O)[nH]c2=O)cc1OC | 10.7 | -1.2 | 34.8* | 3.1 | 17.1 | 10.6 | x | x | x | x | x | Rpn11 inh conf=-2.0;MMP-2 counter-1=-31.1;Thrombin FP=0.9
COc1ccc(CN2C(=O)NC(=O)/C(=C\c3ccco3)C2=O)cc1 | 62.0* | -0.9 | 43.9* | -6.5 | 79.9* | 0.9 | 32.9* | 47.1* | x | 19.7* | 15.0* | Rpn11 inh conf=121.8*;MMP-2 counter-1=20.5;Thrombin FP=22.0
CC(C)N1C(=O)/C(=C/C=C/c2ccco2)C(=O)N(Cc2ccco2)C1=O | 78.8* | 4.1 | 98.2* | 8.8 | 94.8* | 11.2 | 53.7* | 65.2* | 25.0 | 11.9 | 27.4* | Rpn11 inh conf=49.2*;MMP-2 counter-1=18.6;Thrombin FP=41.5*
O=C(N/N=C/c1c(O)n(-c2cccc3ccccc23)c(=O)[nH]c1=O)c1ccncc1 | 31.6 | 0.9 | x | 38.9* | 45.0* | 11.2 | 51.3* | 66.5* | x | x | x | HNF4A confirm=48.8*
COc1ccc(-n2c(/C=C/c3ccc(O)cc3)nc3ccccc3c2=O)cc1 | 6.2 | -3.0 | 48.2* | 5.8 | 7.6 | 32.0 | x | x | x | x | x | Rpn11 inh conf=15.3;MMP-2 counter-1=47.0*;Thrombin FP=3.7
CCC1(NS(=O)(=O)c2ccc(N)cc2)C(=O)N(C)C(=O)N(C)C1=O | 3.7 | 4.5 | 0.8 | 5.8 | x | -9.9 | x | x | x | x | x
O=c1[nH]c(=O)n(Cc2ccccc2)c(O)c1C=NCCCO | 31.1 | -3.8 | x | 34.7* | 48.5* | 10.7 | 61.6* | 75.8* | x | x | x | HNF4A confirm=61.3*
Cc1ccccc1NC(=O)N1Cc2ccccc2-n2nncc2C1 | 6.4 | 0.2 | -1.0 | -2.1 | x | 0.3 | x | x | x | x | x
CCN(CC)c1ccc(/C=C2/C(=O)NC(=O)N(Cc3ccco3)C2=O)cc1 | 63.1* | -2.8 | 33.3 | 2.4 | 47.8* | -5.9 | 94.2* | 107.4* | 56.0* | 19.2* | 0.3
O=c1[nH]c(=S)n(-c2ccccc2)c(O)c1/C=N/N1CCCCC1c1cccnc1 (stereo not given) | 36.7* | -0.3 | x | 36.1* | 29.7* | -4.5 | 20.9 | 30.7* | x | x | x | HNF4A confirm=60.7*
O=c1[nH]c(=O)n(C2CCCCC2)c(O)c1C=Nc1ccc(N2CCOCC2)cc1 | 3.9 | -0.1 | 0.5 | -2.1 | 2.2 | 8.5 | x | x | x | x | x
Cc1cc(C)cc(N2C(=O)/C(=C\c3ccc(N4CCN(C)CC4)o3)C(=O)NC2=S)c1 | 75.6* | -4.3 | x | 121.3 | 140.2* | 1.0 | 151.2* | 141.4* | 102.7* | -48.3* | -59.0
O=C1NC(=O)N(Cc2ccccc2)C(=O)/C1=C/C=C/c1ccco1 | 120.8* | 2.0 | x | 41.8* | 75.5* | 10.4 | 50.1* | 67.8* | 70.9* | 2.8 | 22.2*
COc1ccc(/C=C2/C(=O)N(Cc3ccco3)C(=O)N(C(C)C)C2=O)cc1 | 98.8* | -5.2 | 171.4* | 24.4 | 56.7* | -36.7 | 12.7 | 17.6 | 1.4 | 11.5 | 55.6*
O=C1NC(=O)C2(CCN(c3ccccc3)CC2)C(=O)N1 | 0.1 | 3.8 | -0.6 | 0.4 | x | -2.3 | x | x | x | x | x
COc1ccc(CN2C(=O)NC(=O)/C(=C/c3ccc([N+](=O)[O-])s3)C2=O)cc1 | 42.2* | 0.4 | 50.8* | 2.6 | 27.0* | -21.9 | 55.9* | 72.0* | 35.1 | 12.2 | 3.8
O=C(CN1CCN(Cc2cccc(Cl)c2)C1=O)N1CCC2(CC1)OCCO2 | -1.9 | 4.4 | 4.3 | -0.2 | -2.8 | 1.8 | x | x | x | x | x
COc1ccc(C(=O)OCC2CN2c2cccc([N+](=O)[O-])c2)cc1 (stereo not given) | 1.9 | x | x | 2.0 | x | -19.5 | x | x | x | x | x
COC(=O)C1=C(c2ccc(OCc3ccccc3)c(F)c2)C[C@@H]2CC[C@H]1N2C | -1.8 | -1.5 | 6.2 | 5.1 | x | -4.5 | x | x | x | x | x
Cc1[nH]c2ccccc2c1CN1CCCCC1 | 5.2 | 1.9 | 3.3 | -2.5 | x | 6.0 | x | x | x | x | x
CC12C=CC(=O)C=C1CC(O)C1C2CCC2(C)C1CCC2(C)O (stereo not given) | 5.2 | -0.1 | -3.1 | 0.6 | x | 7.8 | x | x | x | x | x
